NPY2 pot ag: NPY-Y2 potentiators or agonists, primary screen, cell-based | AID 1359, 2008 | activation, % at 3.6 µM | 220,000 tested, 0.45% active | cells expressing NPY-Y2, potentiator/agonist read-out | Neuropeptide Y receptor type 2 (Homo sapiens), P49146; in the data active = activation above about 27%;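 note: cells stimulated with NPY near EC25 plus isoproterenol at EC100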
Tb hexokinase: Trypanosoma brucei hexokinase 1 inhibitors, primary screen, biochemical, G6PDH-coupled NADH absorbance, MLSCN library; inhibition, % at 10 µM; recombinant TbHK1, G6PDH-coupled NADH A340; hexokinase 1 [Trypanosoma brucei]; 220,000 tested, 0.11% active;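 active = inhibition of 50% or more in the single-dose primary screen; inactive = inhibition below 50%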
NPY1 pot ag: NPY-Y1 receptor potentiators or agonists, primary screen, cell-based; Neuropeptide Y receptor type 1 (Homo sapiens), P25929; NPY-Y1 expressing cells, potentiator/agonist activation; activation, % at 3.6 µM; 220,000 tested, 0.37% active; in the data active = activation above about 33%, passing the limit was not always enough;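 note: cells stimulated with NPY at EC10 then isoproterenol at EC100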
Target sequence (P25929 whole entry, looked up): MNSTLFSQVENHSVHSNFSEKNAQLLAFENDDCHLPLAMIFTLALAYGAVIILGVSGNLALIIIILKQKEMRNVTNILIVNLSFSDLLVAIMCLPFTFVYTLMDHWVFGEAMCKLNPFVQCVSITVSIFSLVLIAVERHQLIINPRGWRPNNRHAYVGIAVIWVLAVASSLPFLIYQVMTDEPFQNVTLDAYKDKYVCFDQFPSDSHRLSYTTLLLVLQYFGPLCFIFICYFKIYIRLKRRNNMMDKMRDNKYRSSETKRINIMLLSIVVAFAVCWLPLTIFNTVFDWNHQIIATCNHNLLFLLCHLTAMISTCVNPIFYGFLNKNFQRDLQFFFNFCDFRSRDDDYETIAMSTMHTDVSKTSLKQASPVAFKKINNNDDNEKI
NPY Y2 blocker: NPY-Y2 receptor antagonists, primary screen, cell-based; 140,000 tested, 0.99% active; NPY-Y2 expressing cells, antagonist mode; AID 793, 2007; inhibition, % at 2.7 µM; Neuropeptide Y receptor type 2 (Homo sapiens), P49146; in the data active = inhibition above about 17%
m-calpain inh: inhibitors of pig calpain II, primary screen, biochemical, fluorogenic peptide substrate, 1536-well | AID 1236, 2008 | purified calpain II, 30 min | inhibition, % at 16 µM | 220,000 tested, 0.37% active;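 active = inhibition above about 50%, limit read from the data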
NPY-Y1 antag: NPY-Y1 receptor antagonists, primary screen, cell-based | HEK293-CNG Y1 cells, membrane potential fluorescence; NPY at EC95, then isoproterenol | inhibition, % at 3.6 µM | 200,000 tested, 1% active | AID 1040, 2008;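 active = inhibition above the campaign mean inhibition of all tested compounds plus 3 SD, cut at about 20% in these data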
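Material: Y1- and CNG-channel-expressing HEK293 cells / Probe or stimulus: NPY 25 nM then isoproterenol 1 µM plus Ro 20-1724 25 µM / Doses: 3.6 µM single dose, DMSO 0.4% / Schedule: compound incubation 1 h at room temperature, readout 45 min post-stimulation / Signal: membrane potential fluorescence / Benchmarks: isoproterenol-only wells as full block versus NPY-plus-isoproterenol wells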
NPY1 antag ctr: NPY-Y1 receptor antagonists, selectivity check, counter-screen for NPY-Y2 antagonist project, cell-based; shares compounds with NPY Y2 blocker; cell-based NPY-Y1 antagonism counterscreen; inhibition, % at 3.6 µM; 710 tested, 19% active; in the data active = inhibition above about 20%;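 note: cells challenged with NPY then isoproterenol with cAMP sensed through a CNG channel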
NPY2 antag conf: NPY-Y2 receptor antagonists, retest of hits, confirmation, HEK293-CNG cells, membrane potential fluorescence, triplicate; HEK293 NPY-Y2 CNG channel; AID 1257, 2008; 710 tested, 32% active; inhibition, % at 2.8 µM; shares compounds with NPY Y2 blocker;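 active = mean inhibition of triplicate wells above the hit cutoff set in the primary screen, cut at about 17% in these data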
A number is an active result. Hits are enriched below; roughly 2.3% of the tested compounds scored in any of these assays.

What do the screens show for `COc1cccc(-c2cc(C(=O)Nc3ccc4c(c3)OCCO4)c3ccccc3n2)c1`?
NPY2 pot ag: inactive; Tb hexokinase: inactive; NPY1 pot ag: inactive; NPY Y2 blocker: inactive; m-calpain inh: inactive; NPY-Y1 antag: inactive

How did O=C(Cc1nnc(NC(=O)Nc2ccccc2F)s1)NCc1ccccc1 do in these assays?
NPY2 pot ag: inactive; Tb hexokinase: inactive; NPY1 pot ag: inactive; m-calpain inh: inactive

How did O=C(OCCN1C(=O)c2cccc3c(N4CCOCC4)ccc(c23)C1=O)c1cccc(Cl)c1 do in these assays?
NPY2 pot ag: inactive; Tb hexokinase: inactive; NPY1 pot ag: inactive; NPY Y2 blocker: 20; m-calpain inh: inactive; NPY-Y1 antag: inactive; NPY1 antag ctr: 29; NPY2 antag conf: 40

How did COc1ccc(C2=NOC(COc3ccc([N+](=O)[O-])cc3)C2)cc1 (configuration not stated) do in these assays?
NPY2 pot ag: inactive; Tb hexokinase: inactive; NPY1 pot ag: inactive; m-calpain inh: inactive

What do the screens show for `Cc1nn(Cc2ccccc2)c(Cl)c1C(=O)OCc1nnc(-c2ccc(Cl)cc2)o1`?
NPY2 pot ag: inactive; Tb hexokinase: inactive; NPY1 pot ag: inactive; NPY Y2 blocker: 18.8; m-calpain inh: inactive; NPY-Y1 antag: inactive; NPY1 antag ctr: inactive; NPY2 antag conf: inactive

How did Cc1ccc(CC(=O)Nc2ccc(F)c([N+](=O)[O-])c2)cc1C do in these assays?
NPY2 pot ag: inactive; Tb hexokinase: inactive; NPY1 pot ag: inactive; m-calpain inh: inactive; NPY-Y1 antag: inactive

How did CCN(CC)S(=O)(=O)c1cc(C(=O)Oc2cccc(-c3cnc4ccccc4n3)c2)ccc1OC do in these assays?
NPY2 pot ag: inactive; Tb hexokinase: inactive; NPY1 pot ag: inactive; NPY Y2 blocker: 20; m-calpain inh: inactive; NPY-Y1 antag: inactive; NPY1 antag ctr: 31; NPY2 antag conf: inactive

Results for Cc1ccc(Cl)cc1NC(=S)N(CCCN1CCOCC1)Cc1ccco1 ?
NPY2 pot ag: inactive; Tb hexokinase: inactive; NPY1 pot ag: inactive; m-calpain inh: inactive; NPY-Y1 antag: inactive

What do the screens show for `O=C(Nc1ccc(N2CCCCC2)cc1)c1ccc(F)cc1`?
NPY2 pot ag: inactive; Tb hexokinase: inactive; NPY1 pot ag: inactive; NPY Y2 blocker: inactive; m-calpain inh: inactive; NPY-Y1 antag: inactive

How did Cc1cc(C(F)F)nn1CC(=O)NCc1ccc(Cl)cc1Cl do in these assays?
NPY2 pot ag: inactive; Tb hexokinase: inactive; NPY1 pot ag: inactive; NPY Y2 blocker: 17; m-calpain inh: inactive; NPY-Y1 antag: inactive; NPY1 antag ctr: inactive; NPY2 antag conf: inactive

How did CS(=O)(=O)N1CCN(c2ccccc2NC(=O)c2ccc(-c3ccc(Cl)cc3Cl)o2)CC1 do in these assays?
NPY2 pot ag: inactive; Tb hexokinase: inactive; NPY1 pot ag: inactive; NPY Y2 blocker: inactive; m-calpain inh: inactive; NPY-Y1 antag: inactive

Results for Cc1ccc(C(=O)Nc2cc(Cl)ccc2N2CCCCC2)s1 ?
NPY2 pot ag: inactive; Tb hexokinase: inactive; NPY1 pot ag: inactive; NPY Y2 blocker: inactive; m-calpain inh: inactive; NPY-Y1 antag: inactive

How did Cc1ccccc1OCCCC(=O)Nc1nccs1 do in these assays?
NPY2 pot ag: inactive; Tb hexokinase: inactive; NPY1 pot ag: inactive; NPY Y2 blocker: inactive; m-calpain inh: inactive; NPY-Y1 antag: inactive

Results for COc1ccc(/C=N/NC(=O)CCOc2ccccc2C)cc1OC ?
NPY2 pot ag: inactive; Tb hexokinase: inactive; NPY1 pot ag: inactive; NPY Y2 blocker: 35.0; m-calpain inh: inactive; NPY-Y1 antag: inactive; NPY1 antag ctr: inactive; NPY2 antag conf: inactive

What do the screens show for `CCCc1cc(=O)[nH]c(SCC(=O)c2cc(C)n(C)c2C)n1`?
NPY2 pot ag: inactive; Tb hexokinase: inactive; NPY1 pot ag: inactive; NPY Y2 blocker: 18.8; m-calpain inh: inactive; NPY-Y1 antag: inactive; NPY1 antag ctr: inactive; NPY2 antag conf: inactive

How did Clc1ccc(-c2nnc(CSc3nnc(-c4cccs4)n3Cc3ccccc3)o2)cc1 do in these assays?
NPY2 pot ag: inactive; Tb hexokinase: inactive; NPY1 pot ag: inactive; NPY Y2 blocker: 25; m-calpain inh: inactive; NPY-Y1 antag: inactive; NPY1 antag ctr: 23; NPY2 antag conf: inactive

Results for COc1ccc(NC(=O)Nc2ccc(Cc3ccncc3)cc2)c(OC)c1 ?
NPY2 pot ag: inactive; Tb hexokinase: inactive; NPY1 pot ag: inactive; NPY Y2 blocker: inactive; m-calpain inh: inactive; NPY-Y1 antag: inactive

What do the screens show for `CN1CCN(c2ccccc2NC(=O)c2ccc(-c3ccc(Cl)cc3Cl)o2)CC1`?
NPY2 pot ag: inactive; Tb hexokinase: inactive; NPY1 pot ag: inactive; NPY Y2 blocker: 17; m-calpain inh: inactive; NPY-Y1 antag: inactive; NPY1 antag ctr: inactive; NPY2 antag conf: 25

How did COc1ccc(-c2nnc(SCc3nnc(-c4ccc(Cl)cc4)o3)n2-c2ccccc2)cc1 do in these assays?
NPY2 pot ag: inactive; Tb hexokinase: inactive; NPY1 pot ag: inactive; NPY Y2 blocker: 23; m-calpain inh: inactive; NPY-Y1 antag: inactive; NPY1 antag ctr: inactive; NPY2 antag conf: inactive

Results for Nc1nonc1-c1nc2ccccc2n1Cc1ccc(F)cc1Cl ?
NPY2 pot ag: inactive; Tb hexokinase: inactive; NPY1 pot ag: inactive; NPY Y2 blocker: 25; m-calpain inh: inactive; NPY-Y1 antag: inactive; NPY1 antag ctr: 45; NPY2 antag conf: 51

How did COc1ccc(/C=N/NC(=O)CN(CCc2ccccc2)S(=O)(=O)c2ccc(NC(C)=O)cc2)cc1OC do in these assays?
NPY2 pot ag: inactive; Tb hexokinase: inactive; NPY1 pot ag: inactive; NPY Y2 blocker: 18.0; m-calpain inh: inactive; NPY-Y1 antag: inactive; NPY1 antag ctr: inactive; NPY2 antag conf: 44.5

How did CC(OC(=O)Cc1coc2ccc3ccccc3c12)C(=O)NC(N)=O (configuration not stated) do in these assays?
NPY2 pot ag: inactive; Tb hexokinase: inactive; NPY1 pot ag: inactive; m-calpain inh: inactive

What do the screens show for `Cc1ccc(-n2c(-c3ccccc3)c[n+]3c2CCC3)cc1`?
NPY2 pot ag: inactive; Tb hexokinase: inactive; NPY1 pot ag: inactive; m-calpain inh: inactive; NPY-Y1 antag: inactive

How did COC(=O)c1ccccc1NC(=S)N1CCN(c2ccc(OC)cc2)CC1 do in these assays?
NPY2 pot ag: inactive; Tb hexokinase: inactive; NPY1 pot ag: inactive; m-calpain inh: inactive; NPY-Y1 antag: inactive

Results for Cc1cc(-c2ccccc2)c(C#N)c(=S)[nH]1 ?
NPY2 pot ag: inactive; Tb hexokinase: inactive; NPY1 pot ag: inactive; NPY Y2 blocker: 17.1; m-calpain inh: inactive; NPY-Y1 antag: inactive; NPY1 antag ctr: inactive; NPY2 antag conf: inactive

Assay outcomes as filed in PubChem BioAssay.
